Measurements published in ChEMBL document CHEMBL1156503, “Long-acting kappa opioid antagonists disrupt receptor signaling and produce noncompetitive effects by activating c-Jun N-terminal kinase” (J Biol Chem, 2007).
Active and inactive are the calls of the source.

What was measured:
[1] = tested on: Mus musculus; assay: Inhibition of U50488-induced analgesic activity against C57BL/6 mouse assessed as tail withdrawal latency at 10 mg/kg, ip; format: functional, organism-based; parameters: dose 10 mg/kg
Summary of the method: (§1)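 Male C57Bl/6 mice, 20–30 g. Single 10 mg/kg i.p. dose or saline. At set days, U50,488 15 mg/kg i.p. was given and tail-withdrawal latency from 52 ± 1 °C water measured 30 min later, 15 s cut-off. One-way ANOVA with Bonferroni post hoc test.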

[2] = tested on: Mus musculus; assay: Inhibition of U50488-induced analgesic activity against C57BL/6 mouse assessed as tail withdrawal latency at 10 mg/kg, ip after 2 days; format: functional, organism-based; parameters: dose 10 mg/kg; summary of the method: as §1
[3] = biological target: T1, c-Jun N-terminal kinase, JNK (Homo sapiens, UniProt P45983+P53779+P45984); assay: Increase of JNK phosphorylation in U50488 treated HEK293 cells expressing GFP tagged kappa opioid receptor; format: cell-based
Summary of the method: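 KOR-GFP HEK293 cells under G418, serum-starved 18 h, then concentration series for 1 h at 37 °C. Lysate (40 μg protein) immunoblotted for phospho-JNK, p54 and p46 summed, normalised to basal (100%). EC50 from nonlinear regression; n = 3–5 separate cultures.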

[4] = biological target: T1, c-Jun N-terminal kinase, JNK; assay: Increase of JNK phosphorylation in U50488 treated HEK293 cells expressing GFP tagged kappa opioid receptor relative to U50,488; format: cell-based
[5] = biological target: T1, c-Jun N-terminal kinase, JNK; assay: Increase of JNK phosphorylation in U50488 treated untransfected HEK293 cells at 100 uM after 15 mins; format: cell-based
[6] = biological target: T1, c-Jun N-terminal kinase, JNK; assay: Increase of U50488-induced JNK phosphorylation in untransfected HEK293 cells at 50 uM after 15 mins; format: cell-based
[7] = tested on: Mus musculus; assay: Inhibition of U50488-induced analgesic activity against C57BL/6 mouse assessed as tail withdrawal latency at 10 mg/kg, ip upto 21 days; format: functional, organism-based; parameters: dose 10 mg/kg; summary of the method: as §1
[8] = biological target: T1, c-Jun N-terminal kinase, JNK; assay: Increase of JNK phosphorylation in U50488 treated untransfected HEK293 cells at 10 uM after 1 hr; format: cell-based
Summary of the method: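 Untransfected HEK293 cells grown without G418, serum-starved 18 h, then ligand 10 μM for 1 h at 37 °C. Phospho-JNK immunoblot quantified as % of basal untreated control, n = 3–7.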

[9] = tested on: Mus musculus; assay: Effect on U50488-induced analgesic activity in C57BL/6 mouse assessed as tail withdrawal latency at 10 mg/kg, ip; format: functional, organism-based; parameters: dose 10 mg/kg
Summary of the method: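 Male mice, 20–30 g, 8–12 weeks old, got a single ip injection in saline (control: saline). At set times from 24 h to 28 days afterward, they were challenged with U50,488 15 mg/kg ip. Tail-withdrawal latency from 52 ± 1 °C water was read 30 min later, with a 15 s cut-off. Groups were compared with saline by one-way ANOVA and Bonferroni.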

[10] = tested on: Mus musculus; assay: Inhibition of U50488-induced analgesic activity against C57BL/6 mouse assessed as tail withdrawal latency at 10 mg/kg, ip for 14 days; format: functional, organism-based; parameters: dose 10 mg/kg; summary of the method: as §1
[11] = biological target: T1, c-Jun N-terminal kinase, JNK; assay: Increase in JNK phosphorylation in pertussis toxin treated HEK293 cells expressing GFP tagged kappa opioid receptor at 10 uM after 1 hr; format: cell-based
Summary of the method: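 KOR-GFP HEK293 cells serum-starved, pretreated with pertussis toxin 200 ng/ml for 18 h at 37 °C, then ligand 10 μM for 1 h at 37 °C. Phospho-JNK p54/p46 read by infrared immunoblot with β-actin loading control. Expressed as % basal, n = 3–4; Student's t test.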

[12] = biological target: Kappa-type opioid receptor (Mus musculus, UniProt P33534); assay: Displacement of [3H]U69,593 from kappa opioid receptor in mouse brain tissue
Kappa-type opioid receptor, sequence (P33534 whole entry): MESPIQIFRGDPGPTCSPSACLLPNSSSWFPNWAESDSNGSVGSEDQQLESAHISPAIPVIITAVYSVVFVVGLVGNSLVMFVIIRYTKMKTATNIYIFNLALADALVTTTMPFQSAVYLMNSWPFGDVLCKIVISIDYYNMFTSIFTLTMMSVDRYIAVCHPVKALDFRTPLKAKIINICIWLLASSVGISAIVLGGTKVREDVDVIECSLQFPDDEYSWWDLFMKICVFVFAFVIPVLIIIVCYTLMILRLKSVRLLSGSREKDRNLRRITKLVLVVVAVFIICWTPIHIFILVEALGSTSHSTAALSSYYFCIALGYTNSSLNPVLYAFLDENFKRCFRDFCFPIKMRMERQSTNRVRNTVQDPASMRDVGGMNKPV

[13] = tested on: Mus musculus; assay: Reversal of inhibition of U50488-induced analgesic activity against C57BL/6 mouse assessed as tail withdrawal latency at 10 mg/kg, ip after 8 days in presence of SP600125; format: functional, organism-based; parameters: dose 10 mg/kg
Summary of the method: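 Wild-type mice given SP600125 30 mg/kg i.p. (vehicle 5% […]/20% Cremophor EL/75% saline) 24 h and 30 min before 10 mg/kg i.p. test drug. Day 7–8: U50,488 25 mg/kg i.p. challenge, then tail-flick latency in 52 °C water, 15 s cut-off.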

[14] = tested on: Mus musculus; assay: Increase of JNK phosphorylation in mouse spinal cord at 10 mg/kg, ip after 1 hr; format: organism-based; parameters: dose 10 mg/kg
Summary of the method: (§2)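 C57Bl/6 mice (wild type; KOR−/− as control) given 10 mg/kg i.p. Spinal cord and striatum dissected 60 min later and Dounce-homogenised in lysis buffer with phosphatase and protease inhibitors. Phospho-JNK immunoblot expressed as % of basal untreated control.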

[15] = tested on: Mus musculus; assay: Inhibition of U50488-induced analgesic activity against C57BL/6 mouse assessed as tail withdrawal latency at 10 mg/kg, ip after 28 days; format: functional, organism-based; parameters: dose 10 mg/kg; summary of the method: as §1
[16] = tested on: Mus musculus; assay: Increase of JNK phosphorylation in mouse striatum at 10 mg/kg, ip after 1 hr; format: organism-based; parameters: dose 10 mg/kg; summary of the method: as §2

Compound: C=CCN1CC[C@]23c4c5ccc(O)c4O[C@H]2C(=O)CC[C@@]3(O)[C@H]1C5
- Activity [1]: Active
- Activity [2]: inactive

Compound: CO[C@@]12CC[C@@]3(C[C@@H]1[C@](C)(O)C(C)(C)C)[C@H]1Cc4ccc(O)c5c4[C@@]3(CCN1CC1CC1)[C@H]2O5
- Activity [3]: inactive
- Intrinsic activity [4]: inactive

Compound: COc1ccc(C[C@H]2NC[C@H](O)[C@H]2OC(C)=O)cc1
- Activity [5]: Active
- Activity [6]: Active

Compound: N=C(N)Nc1ccc2[nH]c3c(c2c1)C[C@@]1(O)[C@H]2Cc4ccc(O)c5c4[C@@]1(CCN2CC1CC1)[C@H]3O5
- Activity [7]: Active
- Activity [8]: inactive

Compound: Oc1c2ccccc2c2c3c(cccc13)N=N2
- Activity [9]: inactive

Compound: CC(C)C[C@H](NC(=O)[C@H](Cc1ccccc1)NC(=O)CNC(=O)CNC(=O)[C@@H](N)Cc1ccc(O)cc1)C(=O)N[C@@H](CCCNC(=N)N)C(=O)N[C@@H](CCCNC(=N)N)C(=O)N[C@@H](CCC(N)=O)C(=O)N[C@@H](Cc1ccccc1)C(=O)N[C@@H](CCCCN)C(=O)N[C@H](C(=O)N[C@H](C(=O)N[C@H](C(=O)O)[C@@H](C)O)C(C)C)C(C)C [DYNORPHIN B]
- EC50 [3]: 87 nM
- Intrinsic activity [4]: 0.61

Compound: CC(C)[C@@H](CN1CC[C@@](C)(c2cccc(O)c2)[C@@H](C)C1)NC(=O)[C@H]1Cc2ccc(O)cc2CN1 [JDTIC]
- Activity [10]: Active
- EC50 [3]: 5 nM
- Intrinsic activity [4]: 0.57
- Activity [8]: inactive

Compound: Oc1ccc2c3c1O[C@H]1c4[nH]c5c(c4C[C@@]4(O)[C@@H](C2)N(CC2CC2)CC[C@]314)C[C@@]1(O)[C@H]2Cc3ccc(O)c4c3[C@@]1(CCN2CC1CC1)[C@H]5O4 [NORBINALTORPHIMINE]
- Activity [11]: inactive
- Activity [7]: Active
- Kd [12]: 1.65 nM
- Activity [13]: Active
- Activity [14]: Active
- Activity [15]: inactive
- EC50 [3]: 158 nM
- Intrinsic activity [4]: 0.84
- Activity [16]: Active
- Activity [8]: inactive
